The text below walks through data of ChEMBL document CHEMBL4251735, “New Hybrids Derived from Podophyllic Aldehyde and Diterpenylhydroquinones with Selectivity toward Osteosarcoma Cells” (ACS Med Chem Lett, 2018).

The source made the active and inactive calls. No cut-off for these calls is given here.

The subject of test [1] is MG-63. As to the kind of experiment: Cytotoxicity against human MG63 cells after 24 hrs by annexin-V-FITC/propidium iodide staining based flow cytometric method. Format: functional, cell-based. Particulars: MG-63, 24 h. The procedure, abridged: (§1)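 Flow cytometric cytotoxicity measured after 24 h exposure; IC50 derived. Viability was also plotted against drug concentrations from 0.1 to 100 µM over 24 h in HT-29, MCF-7 and MG-63.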
For orientation: Flow cytometry measures light scatter and fluorescence of single cells or particles in a stream.

The test system of test [2] is HT-29. Put plainly: Cytotoxicity against human HT-29 cells after 24 hrs by annexin-V-FITC/propidium iodide staining based flow cytometric method. Format: functional, cell-based. Particulars: HT-29, 24 h. In outline: as §1
Test [3] concerns MCF7. As to the kind of experiment: Cytotoxicity against human MCF7 cells after 72 hrs by MTT assay. Format: functional, cell-based. Conditions: for IC50: MCF7, 72 h. In outline: (§2)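 MTT viability assay after 72 h incubation; IC50 reported as mean ± error from viability curves.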
For orientation: Tetrazolium assays rely on reduction of a dye to a coloured formazan, in cell work by metabolically active cells.

Test [4] concerns MCF7. Put plainly: Cytotoxicity against human MCF7 cells after 24 hrs by annexin-V-FITC/propidium iodide staining based flow cytometric method. Particulars: MCF7, 24 h. Format: functional, cell-based. The procedure, abridged: as §1
Test [5] concerns HT-29. As to the kind of experiment: Cytotoxicity against human HT-29 cells after 72 hrs by MTT assay. Format: functional, cell-based. Conditions: for IC50: HT-29, 72 h. In outline:
as §2

Test [6] relates to MG-63. As to the kind of experiment: Cytotoxicity against human MG63 cells after 72 hrs by MTT assay. The test is classed as functional, cell-based. Particulars: for IC50: MG-63, 72 h. In outline: as §2
Test [7] deals with MG-63. As to the kind of experiment: Induction of apoptosis in human MG63 cells assessed as total apoptotic cells at 1 uM after 24 hrs by annexin-V-FITC/propidium iodide staining based flow cytometric analysis (reference value: 10.42%). The test is classed as functional.
Test [8] relates to MG-63. Put plainly: Induction of apoptosis in human MG63 cells assessed as viable cells at 1 uM after 24 hrs by annexin-V-FITC/propidium iodide staining based flow cytometric analysis (reference value: 89.58%). The test is classed as functional. Conditions: MG-63, 24 h, read-out: Activity.
Test [9] has as its system MG-63. Put plainly: Cell cycle arrest in human MG63 cells assessed as increase in accumulation at G2/M phase at 1 uM after 24 hrs by propidium iodide staining based flow cytometric analysis relative to control. The test is classed as functional. The procedure, abridged:
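MG-63 cells incubated 24 h with compound at 1 µM alongside vehicle control (DMSO, <0.001%); DNA content measured by fluorescence flow cytometry, giving percentages of cells in G0/G1, S and G2/M; significance versus control tested at p < 0.001.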

In test [10] the test system is MG-63. Put plainly: Induction of apoptosis in human MG63 cells assessed as increase in late apoptotic cells at 1 uM after 24 hrs by annexin-V-FITC/propidium iodide staining based flow cytometric analysis. Format: functional, cell-based. In outline:
(§3)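 Apoptosis was assessed in MG-63 cells treated for 24 h at 1 µM, alongside a DMSO vehicle control (<0.001%). Cells were stained with annexin V and PI and analysed by flow cytometry. Populations were classed as early apoptotic (annexin+/PI-), late apoptotic/dead (annexin+/PI+) or living (annexin-/PI-). Total annexin+ percentage and the PI-/PI+ ratio were reported.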

Test [11] concerns MG-63. Put plainly: Cell cycle arrest in human MG63 cells assessed as reduction in accumulation at G0/G1-phase at 1 uM after 24 hrs by propidium iodide staining based flow cytometric analysis relative to control. The test is classed as functional. Also noted: scale not given: the % may be the effect or the level left. The procedure, abridged: (§4)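 MG-63 osteosarcoma cells exposed to test agent at 1 µM for 24 h, with a DMSO vehicle control (<0.001%). DNA content was measured by fluorescence flow cytometry, and cells were assigned to G0/G1, S and G2/M phases as percentage of the population. Significance versus control was tested at p < 0.001.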

Test [12] relates to MG-63. Put plainly: Induction of apoptosis in human MG63 cells assessed as increase in early apoptotic cells at 1 uM after 24 hrs by annexin-V-FITC/propidium iodide staining based flow cytometric analysis. The test is classed as functional, cell-based. The procedure, abridged:
as §3

Test [13] relates to MG-63. Put plainly: Cell cycle arrest in human MG63 cells assessed as reduction in accumulation at S-phase at 1 uM after 24 hrs by propidium iodide staining based flow cytometric analysis relative to control. Further details: scale not given: the % may be the effect or the level left. The test is classed as functional. In outline:
as §4

Broadly, the IC50 is the concentration that inhibits the measured activity by half.

On to `C=C1CCC2[C@](C)(CCC[C@]2(C)C(=O)OCCCCCCOC(=O)[C@@H]2C(C=O)=Cc3cc4c(cc3[C@H]2c2cc(OC)c(OC)c(OC)c2)OCO4)[C@H]1CCc1ccc2c(OC(C)=O)ccc(OC(C)=O)c2c1` (stereo partly drawn), for which the half-inhibitory concentration (IC50) was 44.6 µM in [1]; 57.6 µM in [2]; 1 µM in test [3]; greater than 100 µM in test [4]; 1.91 µM in test [5]; 2.06 µM in test [6]. In addition, the Activity in test [7] is recorded as 11.24%. For the same compound, the viability at 1 µM in test [8] worked out at 88.8%.
In the case of `COC(=O)[C@@H]1C(C=O)=Cc2cc3c(cc2[C@H]1c1cc(OC)c(OC)c(OC)c1)OCO3` [PODOPHYLLIC ALDEHYDE], the IC50 in test [1] was 1.23 µM; in test [2], greater than 100 µM; in test [3], 0.48 µM; in test [4], greater than 100 µM; in test [5], 0.029 µM; in [6] it was 0.06 µM. The outcome in [9], in [10] and in test [12] was Active. In addition, the Activity in test [11] amounted to 100%; in test [13], 100%; in test [7], 48.08%. Besides, the viability at 1 µM in [8] was found to be 51.9%.
For the compound `C=C1CCC2[C@](C)(CCC[C@]2(C)C(=O)OC)[C@H]1CCc1ccc2c(OC(C)=O)ccc(OC(C)=O)c2c1` (stereo partly drawn), the IC50 in test [1] is 1.16 µM; in [2] it was 5.65 µM; in test [3], 0.015 µM; in test [4], 29.9 µM; in test [5] it was 0.018 µM; in test [6] it was 0.41 µM. Also, the result in test [9] was Active.
As for `C=C1CCC2[C@](C)(CCC[C@]2(C)C(=O)OCCCCCCBr)[C@H]1CCc1ccc2c(OC(C)=O)ccc(OC(C)=O)c2c1` (stereo partly drawn), the outcome in [3], in [5] and in test [6] was Active.
`C=C1CCC2[C@](C)(CCC[C@]2(C)C(=O)OCc2ccc(COC(=O)[C@@H]3C(C=O)=Cc4cc5c(cc4[C@H]3c3cc(OC)c(OC)c(OC)c3)OCO5)cc2)[C@H]1CCc1ccc2c(OC(C)=O)ccc(OC(C)=O)c2c1` (stereo partly drawn): the IC50 in [1] was 0.5 µM; in test [2], greater than 100 µM; in [3], 1.03 µM; in test [4], greater than 100 µM; in test [5] it was 1.44 µM; in test [6], 0.15 µM. In addition, in [9], the “fold change (FC)” value came out at 5. Besides, the outcome in test [10] and in test [12] was Active. Further, the figures for the Activity in test [11], in test [13] and in test [7] were 100%, 100% and 89.96%, respectively. The viability at 1 µM in test [8] stood at 10%.
`COc1cc([C@@H]2c3cc4c(cc3[C@H](O)[C@H]3COC(=O)[C@H]23)OCO4)cc(OC)c1OC` [PODOFILOX]: the IC50 in test [1] was 18.3 µM; in [2] it was greater than 100 µM; in [3], 0.028 µM; in test [4], greater than 100 µM; in [5], 0.066 µM; in test [6], 0.007 µM. The outcome in test [9] was Active. For the same compound, the Activity in test [7] was 48.56%. Also, the viability at 1 µM in test [8] turned out to be 51.4%.
Consider `C=C1CCC2[C@](C)(CCC[C@]2(C)C(=O)OCCCBr)[C@H]1CCc1ccc2c(OC(C)=O)ccc(OC(C)=O)c2c1` (stereo partly drawn), for which the outcome in [3], in test [5] and in test [6] was Active.
On to `C=C1CCC2[C@](C)(CCC[C@]2(C)C(=O)OCc2ccc(CBr)cc2)[C@H]1CCc1ccc2c(OC(C)=O)ccc(OC(C)=O)c2c1` (stereo partly drawn), for which the outcome in test [3], in [5] and in [6] was Active.
Regarding `C=C1CCC2[C@](C)(CCC[C@]2(C)C(=O)OCCCOC(=O)[C@@H]2C(C=O)=Cc3cc4c(cc3[C@H]2c2cc(OC)c(OC)c(OC)c2)OCO4)[C@H]1CCc1ccc2c(OC(C)=O)ccc(OC(C)=O)c2c1` (stereo partly drawn), the IC50 was 58.2 µM in test [1]; greater than 100 µM in test [2]; 2.21 µM in test [3]; greater than 100 µM in [4]; 1.51 µM in test [5]; 2.23 µM in test [6]. The result in [9] was Active. Also, the Activity in test [7] turned out to be 25.03%. In addition, the viability at 1 µM in test [8] was 75%.
